Key:
[1] = Half life in rat at 0.5 mg/kg, iv; type: ADME, organism-based; conditions: in vivo
Method in brief: (§1)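 Rat PK after a single intravenous dose of 0.5 mg/kg given in DMSO. Plasma clearance, volume of distribution and half-life were derived from the plasma data.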

[2] = Intrinsic clearance in human hepatocytes; type: ADME, cell-based, Hepatocyte; conditions: read-out: CLH
[3] = system: Rattus norvegicus; test: In vivo inhibition of MB-COMT in ip dosed rat assessed as decrease in homovanillic acid level in cerebrospinal fluid after 1 hr; type: functional, organism-based
Method in brief: (§2)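 Rats were dosed intraperitoneally, and cerebrospinal fluid was collected one hour later. HVA and DOPAC levels were measured and compared with vehicle by ANOVA, with significance set at p<0.05.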

[4] = target: T1, Catechol O-methyltransferase (Homo sapiens, UniProt P21964); test: Inhibition of recombinant human C-terminal His6-tagged soluble COMT transfected in Escherichia coli BL21-Gold (DE3) using SAM/dopamine as substrate preincubated for 2 hrs followed by substrate addition measured after 25 mins by SAC TAMRA tracer-based fluorescence polarization assay
T1 sequence (P21964 whole entry): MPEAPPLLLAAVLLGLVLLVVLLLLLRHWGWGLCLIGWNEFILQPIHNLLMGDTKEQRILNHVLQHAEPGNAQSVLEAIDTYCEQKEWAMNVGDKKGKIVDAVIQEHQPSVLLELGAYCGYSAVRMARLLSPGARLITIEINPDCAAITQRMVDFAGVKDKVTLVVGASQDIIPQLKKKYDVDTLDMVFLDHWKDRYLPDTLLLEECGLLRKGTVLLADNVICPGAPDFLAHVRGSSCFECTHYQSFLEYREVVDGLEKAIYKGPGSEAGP

[5] = system: Rattus norvegicus; test: In vivo inhibition of MB-COMT in ip dosed rat assessed as increase in dihydroxyphenylacetic acid level in cerebrospinal fluid after 1 hr; type: functional, organism-based; method in brief: as §2
[6] = target: T2, Catechol O-methyltransferase (Rattus norvegicus, UniProt P22734); test: Inhibition of recombinant rat C-terminal His10-tagged MB-COMT transfected in Escherichia coli BL21-CodonPlus(DE3)-RIPL using SAM/dopamine as substrate preincubated for 2 hrs followed by substrate addition measured after 25 mins by SAC TAMRA tracer-based fluorescence polarization assay
T2 sequence (P22734 whole entry): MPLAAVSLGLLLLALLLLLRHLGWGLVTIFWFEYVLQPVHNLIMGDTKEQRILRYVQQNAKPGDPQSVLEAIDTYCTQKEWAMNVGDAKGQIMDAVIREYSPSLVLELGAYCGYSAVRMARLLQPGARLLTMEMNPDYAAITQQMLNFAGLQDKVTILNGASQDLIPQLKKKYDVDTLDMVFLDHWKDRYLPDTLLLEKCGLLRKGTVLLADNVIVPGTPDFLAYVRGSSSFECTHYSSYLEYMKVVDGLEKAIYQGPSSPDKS

[7] = Volume of distribution in rat at 0.5 mg/kg, iv; type: ADME, organism-based; conditions: in vivo; method in brief: as §1
[8] = Plasma concentration in rat at 30 mg/kg, ip after 1 hr; type: ADME, organism-based
Method in brief: (§3)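 Rats dosed intraperitoneally at 30 or 100 mg/kg. Plasma and cerebrospinal fluid were sampled one hour after dosing, and drug concentrations were measured in each.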

[9] = Drug uptake in rat cerebrospinal fluid at 100 mg/kg, ip after 1 hr; type: ADME, organism-based; conditions: read-out: Drug uptake; method in brief: as §3
[10] = Plasma concentration in rat at 100 mg/kg, ip after 1 hr; type: ADME, organism-based; method in brief: as §3
[11] = Intrinsic clearance in rat hepatocytes; type: ADME, cell-based, Hepatocyte; conditions: read-out: CLH
[12] = target: T1, Catechol O-methyltransferase; test: Inhibition of recombinant human C-terminal His6-tagged MB-COMT expressed in Bacmid using SAM/dopamine as substrate preincubated for 2 hrs followed by substrate addition measured after 25 mins by SAC TAMRA tracer-based fluorescence polarization assay
[13] = system: Cerebrospinal fluid; test: Drug uptake in rat cerebrospinal fluid at 30 mg/kg, ip after 1 hr; type: ADME, organism-based; conditions: in vivo, BLD = below limit of detection; method in brief: as §3
[14] = Plasma clearance in rat at 0.5 mg/kg, iv; type: ADME, organism-based; method in brief: as §1

IC50 [4] [nM] | IC50 [12] [nM] | Structure (SMILES) | other results
3020 | 40 | O=c1ccn(-c2cc(-c3ccccc3)ccn2)cc1O | half-life [1]: 24 min; CLint scaled [2]: 74 mL/min/kg; inhibition [3]: Dose-dependent effect; inhibition [5]: Dose-dependent effect; IC50 [6]: 15 nM; Vd [7]: 1.9 L/kg; concentration at 1 h [8]: 70 nM; concentration at 1 h [9]: 410 nM; concentration at 1 h [10]: 3600 nM; CLint scaled [11]: 448 mL/min/kg; Drug uptake [13]: BLD; clearance [14]: 94 mL/min/kg
 | 574 | O=c1ccn(-c2cc(-c3cccnc3)ccn2)cc1O | 
 | 101 | CC(C)(C)c1nc(-c2ccnc(-n3ccc(=O)c(O)c3)c2)cs1 | IC50 [6]: 15 nM
 | 672 | O=c1ccn(-c2cc(-c3ccncc3)ccn2)cc1O | 
1270 | 962 | O=c1ccn(-c2nccc3ccccc23)cc1O | 
> 5000 | > 5000 | O=c1ccn(-c2ncccc2-c2ccccc2)cc1O | 
> 5000 | > 5000 | O=c1ccn(-c2nc(-c3ccccn3)cs2)cc1O | 
2580 | 128 | O=c1ccn(-c2cccc(-c3ccccc3)n2)cc1O | 
 |  | O=c1ccn(-c2cccc(-c3ccccc3)c2)cc1O | CLint scaled [2]: 320 mL/min/kg; CLint scaled [11]: 583 mL/min/kg; clearance [14]: 58 mL/min/kg
2320 | 456 | O=c1ccn(-c2ccnc(-c3ccccc3)c2)cc1O | 
 | 49.5 | O=c1ccn(-c2cc(-c3cnn(Cc4ccccc4)c3)ccn2)cc1O | IC50 [6]: 28 nM
 | 35 | O=c1ccn(-c2cc(-c3ccc(Cl)c(Cl)c3)ccn2)cc1O | CLint scaled [2]: 292 mL/min/kg; IC50 [6]: 27 nM; clearance [14]: 200 mL/min/kg
946 | 55 | O=c1ccn(-c2nccc(-c3ccccc3)c2F)cc1O | 
 | 826 | O=c1ccn(-c2cc(-c3ccccn3)ccn2)cc1O | 
2050 | 706 | O=c1ccn(-c2ccnc(-c3ccccc3)n2)cc1O | 
1670 | > 5000 | Cc1cn2nc(-n3ccc(=O)c(O)c3)ccc2n1 | 
 | 84 | O=c1ccn(-c2cc(-c3cccc(C(F)(F)F)n3)ccn2)cc1O | IC50 [6]: 11 nM
